# ChEMBL document CHEMBL4028903 (J Med Chem, 2017)
# Activity calls are given as the source filed them. No cut-off for these calls is given here.
# Tests used:
# [1] = Cmax in Sprague-Dawley rat at 3 mg/kg, po qd administered via gavage measured on day 11 by LC-MS/MS analysis; format: ADME, organism-based; set-up: dose 3 mg/kg, route oral; conditions: in vivo
# Rattus norvegicus [2] = test: In vivo agonist activity at FXR in Sprague-Dawley rat assessed as induction of SHP mRNA level in liver at 0.3 mg/kg, po qd for 14 days measured 7 hrs post last dose on day 14 by qPCR analysis; format: functional, organism-based
# [3] = Volume of distribution at steady state in mouse at 5 mg/kg, iv or 10 mg/kg, po administered via gavage by LC-MS/MS analysis; format: ADME, organism-based; conditions: in vivo, read-out: Vdss
# Summary of the method: (§1)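 IV dosing used a solution in 75% PEG300:25% D5W for mouse and rat, and a solution in 20% PEG300, 5% solutol, 75% carbonate buffer pH 8 for dog. PO dosing used a suspension in 0.5% methylcellulose, 0.5% Tween80, 99% water for all three species.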
# [4] = Cmax in Sprague-Dawley rat at 1 mg/kg, po qd administered via gavage measured on day 11 by LC-MS/MS analysis; format: ADME, organism-based; set-up: dose 1 mg/kg, route oral; conditions: in vivo
# Rattus norvegicus [5] = test: In vivo agonist activity at FXR in po dosed Sprague-Dawley rat assessed as induction of SHP mRNA level in liver administered as single dose after 7 hrs post dose by qPCR analysis; format: functional, organism-based
# [6] = Drug uptake in Sprague-Dawley rat liver at 1 mg/kg, po qd administered via gavage measured 1 hr post last dose on day 14 by LC-MS/MS analysis; format: ADME, organism-based; conditions: read-out: Drug uptake
# Summary of the method: (§2)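 Drug concentration in liver was quantified from tissue homogenates, so these are total levels. Unbound liver concentration was not determined.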
# Rattus norvegicus [7] = test: In vivo agonist activity at FXR in Sprague-Dawley rat assessed as downregulation of CYP8B1 mRNA level in liver at >0.03 mg/kg, po qd for 14 days measured 7 hrs post last dose on day 14 by qPCR analysis; format: functional, organism-based
# [8] = Drug uptake in Sprague-Dawley rat plasma at 0.3 mg/kg, po qd administered via gavage measured 7 hrs post last dose on day 14 by LC-MS/MS analysis; format: ADME, organism-based
# [9] = Oral bioavailability in mouse at 10 mg/kg administered via gavage by LC-MS/MS analysis; format: ADME, organism-based; conditions: in vivo; summary of the method: as §1
# [10] = Drug uptake in Sprague-Dawley rat plasma at 0.003 mg/kg, po qd administered via gavage measured 1 hr post last dose on day 14 by LC-MS/MS analysis; format: ADME, organism-based
# [11] = Cmax in Sprague-Dawley rat at 0.01 mg/kg, po qd administered via gavage measured on day 11 by LC-MS/MS analysis; format: ADME, organism-based; set-up: dose 0.01 mg/kg, route oral; conditions: in vivo
# Rattus norvegicus [12] = test: Dose normalized AUC (0 to 24 hrs) in Sprague-Dawley rat at 0.1 mg/kg, po qd administered via gavage measured on day 11 by LC-MS/MS analysis; format: ADME, organism-based; conditions: in vivo
# Rattus norvegicus [13] = test: In vivo agonist activity at FXR in po dosed Sprague-Dawley rat assessed as induction of BSEP mRNA level in liver administered as single dose measured 7 hrs post dose by qPCR analysis
# Rattus norvegicus [14] = test: Dose normalized AUC (0 to 24 hrs) in Sprague-Dawley rat at 0.3 mg/kg, po qd administered via gavage measured on day 1 by LC-MS/MS analysis; format: ADME, organism-based; conditions: in vivo
# [15] = Cmax in Sprague-Dawley rat at 0.03 mg/kg, po qd administered via gavage measured on day 11 by LC-MS/MS analysis; format: ADME, organism-based; set-up: dose 0.03 mg/kg, route oral; conditions: in vivo
# [16] = Protein binding in rat plasma at 3 mg/kg, iv or 1 mg/kg, po administered via gavage by LC-MS/MS analysis; format: ADME, organism-based; conditions: read-out: PPB
# [17] = Terminal half life in rat at 3 mg/kg, iv by LC-MS/MS analysis; format: ADME, organism-based; conditions: in vivo, read-out: beta t1/2 (converted)
# Summary of the method: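 Rats were dosed IV as a solution in 75% PEG300:25% D5W, or orally as a suspension in 0.5% methylcellulose, 0.5% Tween80 and 99% water.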
# [18] = Cmax in Sprague-Dawley rat at 0.003 mg/kg, po qd administered via gavage measured on day 11 by LC-MS/MS analysis; format: ADME, organism-based; set-up: dose 0.003 mg/kg, route oral; conditions: in vivo
# [19] = Cmax in dog at 2 mg/kg, po administered via gavage by LC-MS/MS analysis; format: ADME, organism-based, Canis lupus familiaris; set-up: dose 2 mg/kg, route oral; conditions: in vivo
# Summary of the method: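 Single oral dose given as a suspension in 0.5% methylcellulose, 0.5% Tween80 and 99% water. Doses were 10 mg/kg in mouse, 1 mg/kg in rat and 2 mg/kg in dog.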
# [20] = Solubility of the compound in fasted state simulated intestinal fluid at pH 6.8; format: physicochemical
# [21] = Drug uptake in Sprague-Dawley rat liver at 0.3 mg/kg, po qd administered via gavage measured 1 hr post last dose on day 14 by LC-MS/MS analysis; format: ADME, organism-based; conditions: read-out: Drug uptake; summary of the method: as §2
# [22] = AUC (0 to 24 hrs) in Sprague-Dawley rat at 1 mg/kg, po qd administered via gavage measured on day 11 by LC-MS/MS analysis; format: ADME, organism-based; set-up: time < 24 hr, dose 1 mg/kg, route oral; conditions: in vivo
# [23] = Clearance in dog at 0.5 mg/kg, iv by LC-MS/MS analysis; format: ADME, organism-based, Canis lupus familiaris; conditions: in vivo
# Summary of the method: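 Single IV dose given as a solution. Mouse received 5 mg/kg in 75% PEG300:25% D5W. Dog received 0.5 mg/kg in 20% PEG300, 5% solutol and 75% carbonate buffer pH = 8.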
# [24] = AUC (0 to 24 hrs) in Sprague-Dawley rat at 3 mg/kg, po qd administered via gavage measured on day 11 by LC-MS/MS analysis; format: ADME, organism-based; set-up: dose 3 mg/kg, time < 24 hr, route oral; conditions: in vivo
# [25] = Drug uptake in Sprague-Dawley rat plasma at 3 mg/kg, po qd administered via gavage measured 1 hr post last dose on day 14 by LC-MS/MS analysis; format: ADME, organism-based
# [26] = Volume of distribution at steady state in rat at 3 mg/kg, iv or 1 mg/kg, po administered via gavage by LC-MS/MS analysis; format: ADME, organism-based; conditions: in vivo, read-out: Vdss; summary of the method: as §1
# [27] = target: T1, Bile acid receptor (Rattus norvegicus) (UniProt Q62735); test: Agonist activity at FXR in rat primary hepatocytes assessed as induction of BSEP mRNA level after 24 hrs by qPCR analysis; format: cell-based
# T1 sequence (whole entry): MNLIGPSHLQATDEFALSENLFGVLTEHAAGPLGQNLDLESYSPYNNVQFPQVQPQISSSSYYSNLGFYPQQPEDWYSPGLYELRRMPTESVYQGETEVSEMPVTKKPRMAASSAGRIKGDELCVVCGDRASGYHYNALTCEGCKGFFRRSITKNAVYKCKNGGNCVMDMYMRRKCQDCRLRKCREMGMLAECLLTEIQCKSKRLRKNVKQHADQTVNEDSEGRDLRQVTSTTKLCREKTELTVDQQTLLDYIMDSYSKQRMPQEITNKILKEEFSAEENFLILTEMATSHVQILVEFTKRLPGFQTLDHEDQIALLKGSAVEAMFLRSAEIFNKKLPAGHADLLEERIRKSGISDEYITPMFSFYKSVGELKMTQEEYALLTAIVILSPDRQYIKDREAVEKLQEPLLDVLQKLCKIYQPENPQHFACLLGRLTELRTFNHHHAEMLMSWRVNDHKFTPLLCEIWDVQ
# [28] = Drug uptake in Sprague-Dawley rat plasma at 0.03 mg/kg, po qd administered via gavage measured 7 hrs post last dose on day 14 by LC-MS/MS analysis; format: ADME, organism-based
smiles,measurement,setting,value
O=C(O)c1cc(F)c2nc(N3C4CCC3CC(OCc3c(-c5ccccc5OC(F)(F)F)noc3C3CC3)C4)sc2c1 (stereo not drawn),Cmax,[1],127 nM
same,Activity,Rattus norvegicus [2],Active
same,Vd,[3],0.7 L/kg
same,Cmax,[4],43.1 nM
same,Activity,Rattus norvegicus [5],Dose-dependent effect
same,concentration at 1 h,[6],159 nM
same,Activity,Rattus norvegicus [7],Active
same,concentration at 7 h,[8],13.8 nM
same,bioavailability,[9],9.2%
same,concentration at 1 h,[10],0.2 nM
same,Cmax,[11],0.79 nM
same,AUC/dose,Rattus norvegicus [12],796 nM·h
same,Activity,Rattus norvegicus [13],Dose-dependent effect
same,AUC/dose,Rattus norvegicus [14],390 nM·h
same,Cmax,[15],1.9 nM
same,fraction unbound,[16],0.001
same,half-life,[17],3.7 h
same,Cmax,[18],0.26 nM
same,Cmax,[19],332 nM
same,solubility,[20],600 µM
same,concentration at 1 h,[21],84.5 nM
same,AUC at 24 h,[22],0.562 µM·h
same,clearance,[23],1.5 mL/min/kg
same,AUC at 24 h,[24],1.69 µM·h
same,concentration at 1 h,[25],62.6 nM
same,Vd,[26],0.72 L/kg
same,Activity,[27],Dose-dependent effect
same,concentration at 7 h,[28],1.16 nM
